From ChEMBL document CHEMBL4513216, “Probing the Open Global Health Chemical Diversity Library for Multistage-Active Starting Points for Next-Generation Antimalarials” (ACS Infect Dis, 2020)

Test: Toxicity liver stage against HepG2, at 10uM
Type: cell-based
Design: test concentration 10 uM, cell line HepG2-A16-CD81EGFP
Details: human, HepG2-A16-CD81EGFP cells; read-out: INHIBITION
How it was run: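 Uninfected HepG2-A16-CD81EGFP cells, 3 × 10^3 per well, 1536-well, plated on prespotted compound at 10 μM final, parasite-free screening media added to match infected plates; puromycin 10 μM positive, DMSO 0.5% negative; run in parallel with 48 h PbLuc assay at 37 °C, 5% CO2; viability by CellTiter-Glo luminescence, normalized to controls.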

| Structure (SMILES) | cytotoxicity at 10 µM [%] |
| --- | --- |
| OCCN(Cc1nc(-c2ccc3c(c2)OCO3)no1)Cc1cccs1 | -0.191 |
| COc1ccc2c(c1)CN(C)C(=O)CCN2CC(O)C(C)(C)C (stereo unspecified) | 4.17 |
| NC(=O)CN1CC[C@@]2(O)CCCC[C@H]2[C@@H]1c1ccc2c(c1)OCO2 | 3.26 |
| CC(C)c1ccc2c(c1)C1(CC(=O)Nc3[nH]ncc31)C(=O)N2C (stereo unspecified) | -0.582 |
| CCCN1CCc2nc(SCc3ccccc3)[nH]c(=O)c2C1 | 0.279 |
| CCSc1ccccc1C(=O)NCCn1nc(C(F)(F)F)n(C)c1=O | 6.83 |
| O=C(CN1CCC(c2nnc(C(F)(F)F)o2)CC1)Nc1cccc(Cl)c1 | -1.53 |
| COc1cc(C(=O)NCCc2ccc(Cl)cc2)on1 | -0.295 |
| CCOc1ncc(NC(=O)c2ccco2)c(OCC)n1 | -1.76 |
| CCOC(=O)C1CCN(C(=O)c2cc(Br)ccc2-n2cnnn2)CC1 | -2.41 |
| CCN(CC)c1ncc(S(=O)(=O)c2cccc(C)c2)c(N)n1 | -0.707 |
| CCC(=O)c1ccccc1NN1c2ccccc2C(=O)C1(C)OC (stereo unspecified) | 8.57 |
| Cc1cc(C(F)(F)F)nn1CCCNC(=O)C1CCC1 | -12.2 |
| Cc1c(Cn2cc(Cl)c(N)n2)cnn1C | -5.18 |
| CCCc1nc(NCCCn2ccnc2)c2c(n1)c(C)nn2CC | 8.26 |
| CCc1cc(=O)n(CC(=O)N2CCC(C)CC2)c(-c2cccc(F)c2)n1 | 7.63 |
| Cc1c(NC(=O)c2ccc(Br)cc2)c(C(=O)N(C)C)nn1C | 3.65 |
| Cc1sc(Oc2ccccc2Cl)nc1C(=O)O | 1.95 |
| CC1(c2ncc(CN3CCOCC3)cn2)CCCCO1 (stereo unspecified) | 6.08 |
| CN(C)Cc1cnc(C2CCN(C(=O)c3ccc(F)cc3)C2)[nH]1 (stereo unspecified) | -1.92 |
| Nc1cc(-c2c[nH]nc2C2CCCN2CCCc2ccccc2)ccn1 (stereo unspecified) | 3.75 |
| COc1ccc(C2(NC(=O)c3ccc(=O)n(C)n3)CCCC2)cc1 | -0.308 |
| Cc1cc(C)n(CC2CCCN2Cc2ccc(F)cc2C#N)n1 (stereo unspecified) | 7.77 |

| Structure (SMILES) | cytotoxicity at 10 µM [%] |
| --- | --- |
| CCN(CC(O)c1ccc(C)cc1)C(=O)NC(C)C (stereo unspecified) | -7.74 |
| CC(O)CN1CCC(CN(C)Cc2cc(F)cc3cccnc23)CC1 (stereo unspecified) | -1.26 |
| COc1ccncc1NC(=O)C1(c2ccc(F)cc2)CCC1 | 1.52 |
| CN(CC(=O)N1CCCC1)C(=O)c1ccccc1F | 11.7 |
| CCC(CNC(=O)c1cccc(S(=O)(=O)NC)c1)N1CCCC1 (stereo unspecified) | -4.18 |
| Cc1cc(CN(C)C(=O)C(c2ccccc2)N2CCSCC2)no1 (stereo unspecified) | -1.49 |
| Cc1ccccc1C(NC(=O)CCCS(C)(=O)=O)C(C)(C)C (stereo unspecified) | -9.4 |
| COc1ccc(CNC2CCC(O)CC2)cc1OCCCC#N (stereo unspecified) | -2.56 |
| Cc1nnc(NCC(c2ccco2)N2CCCCC2)c(C#N)c1C (stereo unspecified) | -5.23 |
| CC(C)c1nc(C2CCCN(c3nccc(C(F)(F)F)n3)C2)no1 (stereo unspecified) | 5.83 |
| COCCn1ccc(NCc2scnc2C)n1 | -2.9 |
| N#CCCN(CCC#N)C(=O)c1ccc(COc2ccccc2C#N)o1 | -16.6 |
| CNC(=O)C(NC(C)=O)c1ccc(F)c(F)c1 (stereo unspecified) | -6.1 |
| Cc1nn(CCO)c(C)c1CNC1CCCCc2ccccc21 (stereo unspecified) | -2.42 |
| CN(Cc1cnn(C)c1)Cc1nc(Cc2cccc(Cl)c2)no1 | 6.53 |
| N#Cc1cccc(CNC(=O)NC2CCN(CC(F)F)CC2)c1 | 4.16 |
| Cc1ccc(-c2ccc(C(=O)NCC(N)=O)c(F)c2)cc1 | -0.758 |
| Cc1n[nH]c(C2CN(C(=O)c3ccc4c(c3)COC4)CCO2)n1 (stereo unspecified) | 17.4 |
| CC(CNC(=O)Nc1ccc(F)cc1-n1cccc1)N1CCOCC1 (stereo unspecified) | -8.71 |
| CCc1nncn1CCNC(=O)N1CCCC(Cc2nccn2C)C1 (stereo unspecified) | 0.548 |
| CN1CCC(N(C)C(=O)CCc2ccc(F)c(F)c2)C1=O (stereo unspecified) | -17.7 |
| O=C1NCCCCC1NS(=O)(=O)N1CCCCCC1 (stereo unspecified) | 4.15 |
| CN(C)S(=O)(=O)c1ccc(CSCC(=O)NC(C)(C)C)o1 | -1.82 |

| Structure (SMILES) | cytotoxicity at 10 µM [%] |
| --- | --- |
| CCC1c2ccccc2CCN1CCNS(C)(=O)=O (stereo unspecified) | 5.56 |
| Cn1cc(C(=O)O)c(-c2ccc(F)cc2F)n1 | -4.03 |
| O=S(=O)(N1CCCC1)N(Cc1ccccc1)CC1CCCO1 (stereo unspecified) | -0.966 |
| COc1ccccc1CNC(=O)C1=NN(c2ccc(C)cc2)C(=O)CN1 | 25.1 |
| C[S+]([O-])CCCNC(=O)c1cc(Br)c2c(c1)OCCO2 (stereo unspecified) | 16.9 |
| CN(C)C(=O)c1cn2cc(-c3cccc(Cl)c3)n(CC3CC3)c(=O)c2n1 | -1.62 |
| Cc1cccc(CN2CCN(C(=O)c3cc(Cl)c[nH]c3=O)CC2)c1 | 1.47 |
| NC(=O)N1CCCC(C(=O)N2CCc3c(nc(CC4CC4)[nH]c3=O)C2)C1 (stereo unspecified) | -13.8 |
| COc1ccccc1N1CCN(C(=O)CSC(C)C)C(C)C1 (stereo unspecified) | -3.97 |
| Cc1n[nH]c(C)c1CCNC(=O)Nc1ccc2c(c1)COC2 | -20.4 |
| c1cc2c(cc1Cn1cc(C3CCOC3)nn1)OCO2 (stereo unspecified) | 3.86 |
| Cc1cc2nc(C(C)C)cc(N3CCC(N(C)C)C3)n2n1 (stereo unspecified) | -3.88 |
| Cc1cccnc1N1CCN(C(=O)C(C)n2ccnc2C(C)C)CC1 (stereo unspecified) | -10.3 |
| Cc1cc(C)c2nc(CN3CCC(N4CCOC4=O)CC3)cc(O)c2c1 | -0.213 |
| CCc1cnc(N)nc1NC(C)c1cnn(C)c1 (stereo unspecified) | -0.333 |
| Cc1ocnc1C(=O)N1CCN(Cc2ccccc2)[C@@H]2CS(=O)(=O)C[C@@H]21 | -1.26 |
| Cc1nc(CN(C)C(=O)c2cc(C)sc2NC(=O)C(C)(C)C)no1 | 3.81 |
| O=C(c1ccccc1C(F)(F)F)N1CC[C@@H](N2CCC(O)CC2)[C@H](O)C1 | -2.49 |
| Cc1ccc(C(=O)N2C[C@@H](NS(C)(=O)=O)[C@H](C(C)C)C2)cc1O | -2.62 |
| Cc1ccc(N2CCN(C(=O)C3CN(C)C(=O)N3)CC2=O)cc1 (stereo unspecified) | -2.61 |
| CCCn1ncc(C(=O)N(Cc2cccnc2)C[C@@H]2CCC(=O)N2)c1C | 7.69 |
| COCCN(C)C(C(=O)O)c1cc(Cl)ccc1OC (stereo unspecified) | -6.92 |
| O=C(N[C@@H]1CCN(c2ncc(Cl)cc2Cl)C[C@H]1O)c1cnccn1 | -8.92 |

| Structure (SMILES) | cytotoxicity at 10 µM [%] |
| --- | --- |
| CNc1cc(C)nc(N2CCC3(CC2)[C@H](O)C[C@@H]3O)n1 | -17.5 |
| CCOc1ccccc1-n1c(-c2cn(CC)nc2C)n[nH]c1=O | 2.81 |
| Cc1cc(C(=O)N2C[C@@H](CN3CCCCC3)[C@@H](CO)C2)ccc1O | 0.251 |
| CCCc1ncc(CN(CCOC)Cc2cccs2)cn1 | -0.683 |
| Cc1cccc2c1nc(COCC(=O)O)n2-c1ccsc1 | -0.793 |
| CNC(=O)[C@@H]1C[C@H](N)CN1S(=O)(=O)c1cc(C)c(Cl)cc1C | -0.869 |
| Cc1cc(NC(=O)CNCc2csc(-c3ncccn3)n2)ccc1Cl | -7.21 |
| O=C1CC(NCc2ccccn2)CN1CCc1ccc(F)cc1 (stereo unspecified) | 7.18 |
| O=C(CCCn1ccnc1)N1CCC2(CC1)[C@H](O)C[C@@H]2OCCO | 3.31 |
| O=C1N(Cc2cccc(F)c2F)CCCC1(O)CN1CCCOCC1 (stereo unspecified) | 18.3 |
| Cc1ccc(NC2CCN(C(=O)c3ccc4c(c3)CCC4)CC2)nn1 | -8.19 |
| Cc1cc(C)c(CNC(=O)N(C)Cc2cccc(F)c2)c(=O)[nH]1 | -1.62 |
| c1ccc(-c2nc(CN3CCOC(Cn4cncn4)C3)cs2)cc1 (stereo unspecified) | -4.33 |
| CC(C)(C)c1n[nH]c(C2CN(C(=O)CCc3ccco3)CCO2)n1 (stereo unspecified) | -8.24 |
| Cn1nccc1C(=O)Nc1cc(C(F)(F)F)c[nH]c1=O | -6.54 |
| COc1cc(CNCCn2cc(C)cn2)cc2c1OCCO2 | -9.07 |
| c1ccc(-c2nc(CN3CCCC3Cn3cncn3)no2)cc1 (stereo unspecified) | -7.22 |
| CC(=O)NCc1ccc(C(=O)NC2CCc3nc(C)cn3C2)o1 (stereo unspecified) | -3.81 |
| Cc1nccn1C1CCCN(C(=O)c2ccnc(-n3ccnc3)c2)C1 (stereo unspecified) | 0.998 |
| COCCN1CCC(CNCc2c[nH]nc2C(C)(C)C)CC1 | -17 |
| Cc1cccc(CN(C)Cc2nc3c(cnn3C)c(=O)[nH]2)c1 | -8.08 |
| CCn1cc(NC(=O)NCC(c2cccc(F)c2)N(C)C)cn1 (stereo unspecified) | 0.633 |
| CCC(O)CN1CCN(C(=O)c2cccn2Cc2ccccc2)CC1 (stereo unspecified) | -8.03 |

| Structure (SMILES) | cytotoxicity at 10 µM [%] |
| --- | --- |
| CCNC(c1cccnc1)c1ccc(F)c(F)c1 (stereo unspecified) | 1.03 |
| C1CC(c2noc(C3CC3)n2)CN(Cc2noc(C3CC3)n2)C1 (stereo unspecified) | -5.16 |
| COCc1nc(C(=O)N2CCCC(n3cccn3)C2)cs1 (stereo unspecified) | -7.42 |
| CC(NC(=O)NCc1ccc(Cl)s1)c1ccccn1 (stereo unspecified) | 1.64 |
| Cc1noc(C(C)C)c1C(=O)N1CCCN(Cc2cscn2)CC1 | -3.56 |
| CCc1nnc(CN2CCN(C(=O)c3ccccn3)CC2)o1 | 3.49 |
| Cc1oc(-c2ccco2)nc1CC(=O)N1CCN(C2CCC2)CC1 | 4.33 |
| CCC(CO)NCc1ccc(-c2ccc(Cl)cc2)o1 (stereo unspecified) | 5.24 |
| c1ccc(OC[C@]23COC[C@H]2CN(Cc2ccoc2)C3)nc1 | -8.63 |
| CN(C)c1ncc2c(c1C(=O)O)CCN(Cc1ccco1)C2 | 3.57 |
| O=C(C1CCOC1)N1C[C@H]2CN(Cc3cccnc3)C(=O)[C@H]2C1 (stereo partly specified) | -108 |
| CN(C)C(=O)N1CCN(Cc2cnn(C)c2)CC2(CNC(=O)C2)C1 (stereo unspecified) | 1.21 |
| O=C(CN1CCN(CC(O)C2CC2)CC1)NCc1ccccc1Cl (stereo unspecified) | 5.23 |
| CN1C(=O)C2(CCN(S(C)(=O)=O)CC2)c2cc(F)ccc21 | -106 |
| CCCC(=O)NC1CCc2c(ccc(=O)n2Cc2csc(C)n2)C1 (stereo unspecified) | 3.79 |
| O=C1C[C@@H]2CC[C@H](CN1)N2C(=O)CCc1ccc2c(c1)OCO2 | -5 |
| CCOc1ncccc1Cn1cc2[nH]cccc-2c1=O | 1.93 |
| O=C1C[C@@H]2CC[C@H](CN1)N2C1CSCCSC1 | -2.26 |
| O=C(c1ccco1)N1C2CCC(O)(CC2)C1CN1CCOCC1 (stereo unspecified) | 6.93 |
